# eIF4H inh – inhibitors of RNA binding by human eIF4H; Q15056; hit rate 0.94% among 290,000; eIF4H fluorescence polarization binding assay; inhibition, % at 35 µM;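 further: calls also rest on retests at 20 µM and on dose response follow-up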
# core dimer inh – blocks dimerization of HCV core protein; TR-FRET GST/Flag-core106 dimerization, 1536-well; inhibition, % at 5 µM; hit rate 0.33% among 300,000; AID 1899;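 active means inhibition above the mean of all tested compounds plus 3 SD, set per screening campaign, cut at about 45% in these data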
#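 Assay system: tagged HCV core106 pair (GST and Flag); medium: KF-containing HEPES buffer, pH 7.45, DTT, CHAPS, BSA; also added: Eu donor and XL665 acceptor anti-tag antibodies; dosing: 5 µM single dose; timing: compound-protein-antibody incubation 4 h at 22.5 °C; signal: TR-FRET 671 and 617 nm emission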
# eIF4E 4G PPI – inhibitors of eIF4E and eIF4G interaction in translation initiation; hit rate 0.37% among 220,000; TR-FRET eIF4E-eIF4GI(517-606) binding, 2 h; AID 782; inhibition, % at 21.7 µM; P63073+Q04637;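 active means inhibition above about 30%, limit read from the data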;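 further: 0% = full FRET control wells and 100% = background wells lacking eIF4GI fragment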
# UBC9 SUMO inh – SUMOylation inhibition; P63279; HTRF SUMOylation assay, SAE1/SAE2 + UBC9, in vitro; inhibition, % at 35 µM; hit rate 0.36% among 290,000; AID 2006; in the data active means inhibition above about 50%, passing the limit was not always enough; inconclusive means no clear call, values can overlap the other calls
# PABP1 MLLE inh – blocks PAM2 peptide binding to the PABP1 MLLE domain. P11940. inhibition, % at 20 µM. hit rate 0.36% among 360,000. GST-MLLE / FITC-PAM2 fluorescence polarization. AID 588489; in the data active means inhibition above about 35%, passing the limit was not always enough;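 further: plate controls were DMSO wells with GST-MLLE for no effect and wells lacking GST-MLLE protein for full effect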
# Target sequence (P11940 whole entry, looked up, the tested form may be a part): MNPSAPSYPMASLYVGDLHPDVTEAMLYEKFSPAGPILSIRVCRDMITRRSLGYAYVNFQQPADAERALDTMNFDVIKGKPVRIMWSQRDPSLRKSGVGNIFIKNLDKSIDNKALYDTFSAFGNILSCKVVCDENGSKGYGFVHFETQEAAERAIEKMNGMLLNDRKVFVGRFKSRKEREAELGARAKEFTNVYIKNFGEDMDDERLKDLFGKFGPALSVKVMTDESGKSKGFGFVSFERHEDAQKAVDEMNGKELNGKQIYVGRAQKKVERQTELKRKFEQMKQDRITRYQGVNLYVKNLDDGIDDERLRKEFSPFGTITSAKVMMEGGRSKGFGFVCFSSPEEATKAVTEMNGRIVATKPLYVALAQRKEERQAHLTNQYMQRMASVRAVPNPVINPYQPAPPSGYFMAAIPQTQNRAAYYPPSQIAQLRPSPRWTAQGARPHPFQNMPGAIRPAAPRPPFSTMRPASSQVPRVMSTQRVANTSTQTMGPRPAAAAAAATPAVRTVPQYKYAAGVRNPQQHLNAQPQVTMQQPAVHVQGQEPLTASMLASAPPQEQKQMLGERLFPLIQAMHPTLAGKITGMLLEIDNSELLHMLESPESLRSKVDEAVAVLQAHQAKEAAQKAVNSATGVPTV
# PABP polyA inh – blocks human PABP binding to poly(A) RNA | hit rate 1% among 290,000 | calls only at 35 µM | AID 2014 | fluorescence polarization;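 further: calls also rest on retests at 20 µM and on dose response follow-up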
# * hit, by the source's call; i = inactive; ? = inconclusive; . = no result shown; + = active, no number; [ ] = dose if it differs, or a comment. Only some compounds are listed: those with a hit (about 1.8% of all), similar ones and a draw of the others. Unless noted, how the calls were made is not given here.
SMILES,eIF4H inh,core dimer inh,eIF4E 4G PPI,UBC9 SUMO inh,PABP1 MLLE inh,PABP polyA inh
COc1ccc(CCN(C)C2CCCN(C(=O)c3sccc3C)C2)cc1OC (stereo not drawn),-3.3,9.8,.,6.7,2.2,i
CCCOc1ccc2cc(C(=O)NCc3ccccc3)c(=O)oc2c1,-2.0,58.3*,.,13.0,-2.6,i
Cc1cc(C)n2nc3nc(N4CCCCC4)nc(-c4ccco4)c3c2n1,71.8*,23.4,2.8,12.7,2.8,+
CCN1C/C(=C\c2cccc(C)c2)c2nc3ccccc3c(C(=O)O)c2C1,?,.,-5.5,22.1,.,+
O=C(c1ccccc1)c1ccc2nc(-c3ccco3)c(-c3ccco3)nc2c1,96.5,46.8*,24.4,95.3*,1.6,i
Cc1c(CCC(=O)O)c(=O)oc2cc(OCc3ccccc3F)ccc12,-4.3,4.0,.,13.4,12.5,i
CC(C)CC(C(=O)Nc1oc(-c2ccccc2)c(-c2ccccc2)c1C#N)N1C(=O)c2ccccc2C1=O (stereo not drawn),5.6,76.4*,1.7,-16.6,-1.5,i
CCCc1cc(=O)[nH]c(SCC(=O)Nc2nonc2N)n1,4.2,1.0,3.4,20.1,41.1*,i
Cc1ccc([N+](=O)[O-])cc1-c1ccc2cccc(C)c2n1,3.8,-4.8,70.8*[fluorescence artefact?],-22.6,-1.1,i
O=c1c2cc(N3CCOCC3)ccc2[nH]c(=S)n1Cc1ccccc1Cl,2.9,16.8,-5.4,12.2,-108.3,i
CC(C)N(CCCNC(=O)c1nn(C)c2c1CS(=O)(=O)c1ccccc1-2)Cc1ccccc1,.,9.3,.,.,-3.6,.
O=C1NC(=Nc2ccccc2Cl)S/C1=C\c1cc([N+](=O)[O-])ccc1O,66.3,18.6,.,8.2,-89.3,+
O=C(N/N=C/c1ccc([N+](=O)[O-])o1)c1sc2ccccc2c1Cl,72.3*,3.5,-3.6,7.6,-25.6,i
CC1CCN(C(=O)CSc2nnc(-c3ccc(S(=O)(=O)N4CCOCC4)cc3)n2C)CC1,53.0*,-2.9,-1.2,-14.9,-6.9,+
COc1ccccc1NC(=O)c1c(N=Cc2cccc([N+](=O)[O-])c2)cnn1C,-2.6,0.4,45.8*,-1.6,-4.2,i
Cc1cc2cc(CNC(=O)c3ccc(S(=O)(=O)N(C)C)cc3)ccc2n1C,?,-6.8,-2.6,-35.9,50.3*,i
CC(C)Cc1ccc(C(C)C(=O)Nc2nccs2)cc1 (stereo not drawn),79.8*,2.0,4.8,8.0,-4.1,+
CN1CCN(C(c2ccccn2)c2cc(Cl)c3cccnc3c2O)CC1 (stereo not drawn),28.0,-8.1,4.5,-98.6,43.2*,i
CCn1c(SCC(=O)N/N=C/C(C)=C\c2ccco2)nnc1-c1ccccc1,51.4*,3.4,1.2,15.9,-8.1,+
CCOc1ccc(C(=O)N/N=C/c2cc([N+](=O)[O-])cs2)cc1,9.4,1.1,2.5,17.9,3.1,i
O=C1/C(=C\c2ccc(O)cc2)SC(=S)N1/N=C/c1ccc(O)cc1,82.7*,-9.6,0.4,12.9,-142.1,+
O=C(C1CC(=O)N(c2ccc(F)cc2)C1)N1CCCCCC1 (stereo not drawn),-0.5,3.3,.,12.4,12.2,i
COC(=O)c1ccc(CNC(=O)COC(=O)/C=C/c2cc(OC)c(OC)c(OC)c2)cc1,.,.,.,.,-3.5,.
Oc1ccccc1C=NNC(=S)NC1CC2C=CC1C2 (stereo not drawn),.,.,.,.,26.4,.
CCOC(=O)N1CCC(NCCNC(=O)c2cccc(F)c2)CC1,.,.,.,.,1.6,.
SMILES,eIF4H inh,core dimer inh,eIF4E 4G PPI,UBC9 SUMO inh,PABP1 MLLE inh,PABP polyA inh
C=C(C)C(=O)N1CC2(CC(c3cccc(NC(=O)/C=C\C)c3)=NO2)C[C@H]1C(N)=O (stereo partly drawn),5.3,-1.1,-5.2,-18.6,8.7,i
O=C1c2ccccc2C(=O)N1c1ccccc1,.,.,.,.,-8.4,.
COc1ccc(C(N)CCc2ccco2)cc1 (stereo not drawn),50.2*,0.3,-0.7,11.0,-34.7,+
CC(=O)Nc1cc(-c2nn(C)c(=O)c3ccccc23)ccc1N1CCOCC1,?,-3.1,-0.7,8.8,-7.3,+
C[C@@H]1CN([C@@H](C)CO)C(=O)c2cc(C#CCN(C)C)cnc2O[C@H]1CN(C)Cc1ccc2c(c1)OCO2,.,.,.,.,-1.3,.
COc1ccc2oc(-c3ccncc3)cc(=O)c2c1,.,.,.,.,40.1*,.
CCN1CCN(C(=O)c2cc(COc3ccc(F)cc3F)on2)[C@@H](C)C1=O,-7.5,-2.9,.,15.2,12.4,i
C/C(=N/NC(=O)c1cc2ccccc2cc1O)C1C(=O)c2ccccc2C1=O,45.0,13.1,3.0,39.2,-36.0,+
O=S1(=O)CC(N2CCC(c3ccccc3)CC2)CN1Cc1ccccc1 (stereo not drawn),.,.,.,.,1.7,.
COC(=O)c1c(N)n(CCCN2CCOCC2)c2nc3ccccc3nc12,-2.3,-6.2,-0.2,19.4,13.3,i
COc1ccccc1NS(=O)(=O)c1cc([N+](=O)[O-])ccc1N/N=C/c1sc(N2CCOCC2)nc1-c1ccccc1,70.7*,19.8,-5.1,6.9,-157.3,+
CCN(CC)S(=O)(=O)c1cc(NC(=O)C(C)N2CCc3ccccc32)ccc1C (stereo not drawn),+,-7.0,1.0,7.9,-11.5,i
C=CCSC1=C(C#N)C(c2ccccc2OCC)C(C#N)C(=O)N1 (stereo not drawn),1.4,-0.4,-0.4,17.8,41.0*,i
Nc1c(C(=O)NCc2ccco2)c2nc3ccccc3nc2n1CCc1ccccc1,9.1,.,8.5,99.3*,-24.5,i
N#Cc1cccc(N=c2ssnc2Cl)c1,-4.6,.,54.3*,16.3,.,i
Cc1nnc(SCC(=O)Nc2ccc3c(c2)OCO3)n(N)c1=O,+,1.4,2.4,0.8,13.9,+
CCOC1=C2[C@@H](CN(S(=O)(=O)c3ccc(C)cc3)[C@H]2c2ccccc2Cl)[C@H]2C(=O)N(C)C(=O)[C@H]2C1,.,.,.,.,5.5,.
O=C(CN1CCN(c2ccccn2)CC1)Nc1ccccc1,-10.0,-4.0,4.8,12.1,-5.2,i
CCn1c(SCc2ccc(Cl)c(Cl)c2)nnc1C(C)NC(=O)c1ccc(OC)cc1 (stereo not drawn),+,-0.4,8.9,-8.4,-0.8,+
COc1cccc(N2CCN(c3ccc([N+](=O)[O-])cn3)CC2)c1,-3.2,3.6,.,18.9,0.6,i
COC(=O)c1ccc2c(c1)N(C)S(=O)(=O)c1cnc(SCC(=O)C(C)(C)C)nc1-2,-3.5,3.4,-0.4,4.9,5.9,i
CSc1ccc(CN(C)C(=O)c2cccc(S(=O)(=O)NCc3ccccc3)c2)cc1,24.8,8.7,.,-14.2,6.9,+
Oc1ccc(/C=N/Nc2cc(N3CCCC3)nc(N3CCCC3)n2)cc1O,104.9,21.4,17.8,62.7*,-15.6,i
CCOC(=O)C1CCN(c2nc(C)cc(C)c2C#N)CC1,-0.6,-1.5,2.0,1.0,7.4,i
